Data reported in ChEMBL document CHEMBL4002591 (J Med Chem, 2017).
Calls of active or inactive are those of the source. The calls are words filed in the database; no cut-off is given here.

Assays:
DLD-1 = assay: Anti-proliferative activity against human DLD1 cells assessed as inhibition of colony formation at 1 uM measured after 18 days under normal serum condition by trypan blue staining based light microscopic analysis; type: functional, cell-based
Method in brief: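 DLD-1 colony-forming assay under normal serum: 1000 cells/well, with 1.0 µM or 100 nM compound, or a 1% DMSO (v/v) vehicle control. Colonies were counted, n = 3.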

3T3-L1 = assay: Effect on glucose uptake in mouse 3T3L1 cells at 1 uM using 2-deoxy-D-[2,6-3H]glucose as substrate pretreated for 1 hr followed substrate addition measured after 5 mins by scintillation counter; type: ADME, cell-based; settings: 3t3-l1, 5 min
Method in brief: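 3T3-L1 fibroblasts were grown in DMEM and differentiated to adipocytes with insulin, dexamethasone and isobutylmethylxanthine, then used 10-12 d later. Cells were serum-starved 2 h at 37°C and given compound for 1 h. After KRH washes (pH 7.4), cells were held 30 min with compound, with or without 100 nM insulin. 2-Deoxy-D-[2,6-³H]glucose was added for 5 min.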

[1] = biological target: T1, Protein mono-ADP-ribosyltransferase PARP16 (Homo sapiens, UniProt Q8N5Y8); assay: Inhibition of PARP16 (unknown origin)
T1 sequence (Q8N5Y8 whole entry): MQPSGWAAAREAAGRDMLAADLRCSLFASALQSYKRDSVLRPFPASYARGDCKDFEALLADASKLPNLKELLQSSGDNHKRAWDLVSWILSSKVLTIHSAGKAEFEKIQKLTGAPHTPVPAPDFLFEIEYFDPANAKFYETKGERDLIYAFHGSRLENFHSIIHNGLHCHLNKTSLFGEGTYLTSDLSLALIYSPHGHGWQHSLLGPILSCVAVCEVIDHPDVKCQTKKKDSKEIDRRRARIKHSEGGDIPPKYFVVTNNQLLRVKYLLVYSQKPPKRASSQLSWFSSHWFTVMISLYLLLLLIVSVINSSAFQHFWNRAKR

[2] = biological target: Poly [ADP-ribose] polymerase 2 (Homo sapiens, UniProt Q9UGN5); assay: Inhibition of recombinant human N-terminal GST-tagged PARP2 (2 to 583 residues) expressed in baculovirus infected Sf9 cells measured after 1 hr by chemiluminescence assay
Chain of Poly [ADP-ribose] polymerase 2 (Q9UGN5 whole entry, the tested form may be a part): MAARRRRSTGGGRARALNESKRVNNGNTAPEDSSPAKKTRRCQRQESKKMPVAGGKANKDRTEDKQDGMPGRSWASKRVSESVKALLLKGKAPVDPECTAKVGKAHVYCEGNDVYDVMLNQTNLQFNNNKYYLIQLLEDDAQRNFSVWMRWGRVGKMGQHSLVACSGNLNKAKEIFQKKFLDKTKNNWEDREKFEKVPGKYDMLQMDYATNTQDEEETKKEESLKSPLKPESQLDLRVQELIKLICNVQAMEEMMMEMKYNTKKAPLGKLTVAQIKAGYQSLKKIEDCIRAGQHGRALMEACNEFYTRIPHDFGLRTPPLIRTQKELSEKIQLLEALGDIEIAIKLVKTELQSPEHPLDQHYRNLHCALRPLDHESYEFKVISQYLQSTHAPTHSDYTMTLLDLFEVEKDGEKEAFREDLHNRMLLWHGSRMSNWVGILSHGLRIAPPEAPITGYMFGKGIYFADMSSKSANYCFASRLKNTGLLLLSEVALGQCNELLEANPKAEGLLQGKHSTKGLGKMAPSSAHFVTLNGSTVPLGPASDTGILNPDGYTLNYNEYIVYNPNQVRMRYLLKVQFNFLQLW

[3] = Inhibition of tankyrase (unknown origin) expressed in TCF/LEF-HEK293 cells assessed as inhibition of Wnt/beta-catenin signaling pathway in Wnt3a conditioned medium measured after 20 hrs by luciferase reporter gene assay; type: cell-based; settings: Homo sapiens
[4] = biological target: T2, Protein mono-ADP-ribosyltransferase PARP15 (Homo sapiens, UniProt Q460N3); assay: Inhibition of PARP15 (unknown origin)
T2 sequence (Q460N3 whole entry): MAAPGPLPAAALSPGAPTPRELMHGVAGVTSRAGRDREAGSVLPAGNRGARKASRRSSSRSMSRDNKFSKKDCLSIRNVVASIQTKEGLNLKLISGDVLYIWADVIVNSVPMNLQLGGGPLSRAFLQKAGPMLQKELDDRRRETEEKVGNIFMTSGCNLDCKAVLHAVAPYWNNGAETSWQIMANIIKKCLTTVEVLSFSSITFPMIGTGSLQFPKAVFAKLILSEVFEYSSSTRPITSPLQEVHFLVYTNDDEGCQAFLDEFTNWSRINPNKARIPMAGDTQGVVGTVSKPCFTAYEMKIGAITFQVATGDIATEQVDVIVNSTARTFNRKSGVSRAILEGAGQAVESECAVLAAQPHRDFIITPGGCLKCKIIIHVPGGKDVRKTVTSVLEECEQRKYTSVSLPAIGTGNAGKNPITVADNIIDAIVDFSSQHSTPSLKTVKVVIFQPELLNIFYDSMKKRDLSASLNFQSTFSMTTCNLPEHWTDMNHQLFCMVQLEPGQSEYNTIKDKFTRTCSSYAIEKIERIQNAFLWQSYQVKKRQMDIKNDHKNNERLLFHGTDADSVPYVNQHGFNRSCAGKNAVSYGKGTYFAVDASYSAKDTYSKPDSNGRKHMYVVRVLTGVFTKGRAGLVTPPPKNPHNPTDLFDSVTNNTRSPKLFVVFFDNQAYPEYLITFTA

[5] = biological target: T3, Protein mono-ADP-ribosyltransferase PARP10 (Homo sapiens, UniProt Q53GL7); assay: Inhibition of PARP10 (unknown origin)
T3 sequence (Q53GL7 whole entry): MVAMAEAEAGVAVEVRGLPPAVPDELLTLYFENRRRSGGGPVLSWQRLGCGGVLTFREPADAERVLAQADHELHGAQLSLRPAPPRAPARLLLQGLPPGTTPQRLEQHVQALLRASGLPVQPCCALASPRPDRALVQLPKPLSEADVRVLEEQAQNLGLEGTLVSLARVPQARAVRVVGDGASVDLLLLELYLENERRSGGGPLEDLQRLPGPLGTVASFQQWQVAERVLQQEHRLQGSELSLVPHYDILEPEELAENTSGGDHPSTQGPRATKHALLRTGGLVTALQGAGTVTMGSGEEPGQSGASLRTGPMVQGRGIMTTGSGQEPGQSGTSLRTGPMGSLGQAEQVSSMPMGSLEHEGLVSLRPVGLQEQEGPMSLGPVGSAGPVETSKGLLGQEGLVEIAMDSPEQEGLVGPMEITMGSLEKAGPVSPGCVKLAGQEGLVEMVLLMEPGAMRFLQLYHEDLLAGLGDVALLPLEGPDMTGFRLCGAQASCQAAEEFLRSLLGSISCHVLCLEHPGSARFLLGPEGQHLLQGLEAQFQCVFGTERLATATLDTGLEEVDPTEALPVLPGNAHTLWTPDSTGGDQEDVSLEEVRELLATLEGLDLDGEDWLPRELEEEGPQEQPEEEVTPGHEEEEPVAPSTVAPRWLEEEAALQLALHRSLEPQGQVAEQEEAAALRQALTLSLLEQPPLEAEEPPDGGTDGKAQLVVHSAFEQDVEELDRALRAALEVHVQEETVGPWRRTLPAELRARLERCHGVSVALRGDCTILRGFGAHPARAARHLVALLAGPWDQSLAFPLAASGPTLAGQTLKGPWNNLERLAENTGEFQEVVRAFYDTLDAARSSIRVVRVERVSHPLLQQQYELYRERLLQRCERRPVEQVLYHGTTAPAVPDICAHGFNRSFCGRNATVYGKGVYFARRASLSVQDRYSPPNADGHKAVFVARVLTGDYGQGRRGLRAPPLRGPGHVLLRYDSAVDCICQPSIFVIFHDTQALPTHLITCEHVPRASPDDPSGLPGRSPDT

SMILES	inhibition (DLD-1)	Activity (3T3-L1)	IC50 [1] [µM]	IC50 [2] [µM]	IC50 ([3]; read-out: IC50) [µM]	IC50 ([3]; read-out: pIC50 (converted)) [µM]	IC50 [4] [µM]	IC50 [5] [µM]
Cc1cccc2c(=O)[nH]c(CCC(=O)Nc3ccc(C(=O)Nc4cccc5cccnc45)cc3)nc12	Active	Non-Toxic	> 100	11.6	0.037	0.0372	> 100	> 100
O=C(CCc1nc2ccccc2c(=O)[nH]1)Nc1ccc(C(=O)Nc2cccc3cccnc23)cc1	Active	Non-Toxic	> 100	6.9	0.029	0.0288	> 100	> 100
